The source of these data is ChEMBL document CHEMBL1124171, “Ergolines as selective 5-HT1 agonists” (J Med Chem, 1988).

Assay [1] relates to Rattus norvegicus. Kind of assay: Effect of Metergoline on the elevation of serum corticosterone, after sc administration (1.0 mg/kg) Metergoline pretreament. Type of assay: functional, organism-based. The gist of the method:
(§1)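 Male Wistar rats (~150 g) received metergoline (3 mg/kg, ip) or no pretreatment. Drug was given sc in dilute HCl 1 h later, and rats were decapitated 1 h after that. Serum corticosterone was determined spectrofluorometrically. Results are mean ± SE, five rats/group, P < 0.05 versus the corresponding control.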

For assay [2], the system named is Rattus norvegicus. Kind of assay: Effect on 5-hydroxyindoleacetic acid in rat whole brain, after sc administration (0.03 mg/kg dose) (experiment 1). In kind it is functional, organism-based. In outline:
(§2)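 Drug was given sc in dilute HCl to male Wistar rats (~150 g), with decapitation 1 h later. Whole brains were frozen on dry ice and held at −15 °C. […] Results are mean ± SE, five rats/group, P < 0.05 versus vehicle control.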

Assay [3] relates to Rattus norvegicus. The assay can be described thus: Minimum effective dose required to increase (MED) corticosterone in rat serum, sc. In kind it is functional. The settings on record: read-out: MED. The gist of the method: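 Male Wistar rats (~150 g). Compound in dilute HCl given sc at graded doses 1 h before decapitation. Whole-brain 5-HIAA measured by LC with electrochemical detection; serum corticosterone measured spectrofluorometrically. Minimum effective dose is the lowest dose giving a significant difference from control (P < 0.05).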

The test system of assay [4] is Rattus norvegicus. Kind of assay: Decreased accumulation of 5-hydroxytryptophan after decarboxylase inhibition in the hypothalamus of rat at a dose 0.3 mg/Kg, sc. In kind it is functional, organism-based. The gist of the method: (§3)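 Male Wistar rats (~150 g) got drug sc in dilute HCl. NSD 1015 (100 mg/kg, ip) was given 30 min after drug and 30 min before decapitation. Hypothalamic 5-HTP was measured by LC with electrochemical detection. Results are mean ± SE, five rats per treated group and six controls; significance at P < 0.01.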

Assay [5] concerns Rattus norvegicus. Kind of assay: Effect on 5-hydroxyindoleacetic acid in rat whole brain, after sc administration (0 mg/kg dose) (experiment 2). In kind it is functional, organism-based. In outline:
as §2

Assay [6] has as its system Rattus norvegicus. The assay can be described thus: Effect on serum corticosterone in serum of rats after sc administration (0 mg/kg dose) (experiment 1). Type of assay: functional, organism-based. In outline:
(§4)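 Male Wistar rats (~150 g) housed at 24 °C with lights 7 a.m.–7 p.m. Compound in dilute HCl given sc 1 h before decapitation. Serum corticosterone measured spectrofluorometrically, μg/100 mL. Five rats per group, mean ± SE. Significance set at P < 0.05 versus the vehicle control.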

For assay [7], the species on record is Rattus norvegicus. The assay can be described thus: Effect of […] on the elevation of serum corticosterone at a dose 100 ug/mL No pretreatment. In kind it is functional, organism-based. The gist of the method:
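Rats got p-chlorophenylalanine (300 mg/kg, ip) or no pretreatment. 24 h later, drug (0.3 mg/kg, sc, dilute HCl) or p-chloroamphetamine HCl (2.5 mg/kg, ip) was given, and rats were killed 1 h after. Serum corticosterone was measured spectrofluorometrically. Results are mean ± SE, five male Wistar rats/group.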

In assay [8] the test system is Rattus norvegicus. Kind of assay: Effect on 5-hydroxyindoleacetic acid in rat whole brain, after sc administration (0.03 mg/kg dose) (experiment 2). Type of assay: functional, organism-based. In outline: as §2
For assay [9], the system named is Rattus norvegicus. Kind of assay: Effect on homovanillic acid concentration in rat striatum, after 0.3 mg/kg sc administration. Type of assay: functional. Particulars: route subcutaneous. The gist of the method:
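Male Wistar rats (~150 g) were given drug or apomorphine HCl sc and decapitated 1 h later. Striatal DOPAC and HVA were quantified by LC with electrochemical detection. Results are mean ± SE, five rats/group, P < 0.05.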

For assay [10], the system named is Rattus norvegicus. Kind of assay: Effect on 5-hydroxyindoleacetic acid in rat whole brain, after sc administration (0.01 mg/kg dose) (experiment 2). Type of assay: functional, organism-based. The gist of the method: as §2
Assay [11] deals with Rattus norvegicus. Kind of assay: Effect of Metergoline on the elevation of serum corticosterone, after sc administration (0.1 mg/kg) No pretreatment. In kind it is functional, organism-based. In outline:
as §1

The subject of assay [12] is Rattus norvegicus. The assay can be described thus: Decreased accumulation of 5-hydroxytryptophan after decarboxylase inhibition in the hypothalamus of rat at a dose 0.03mg/Kg, sc. Type of assay: functional, organism-based. The gist of the method: as §3
For assay [13], the system named is Rattus norvegicus. Kind of assay: Effect on serum corticosterone in serum of rats after sc administration (1 mg/kg dose) (experiment 1). Type of assay: functional, organism-based. The gist of the method: as §4
Assay [14] relates to Rattus norvegicus. The assay can be described thus: Effect on 5-hydroxyindoleacetic acid in rat whole brain, after sc administration (1 mg/kg dose) (experiment 1). Type of assay: functional, organism-based. In outline:
as §2

In assay [15] the test system is Rattus norvegicus. The assay can be described thus: Effect on serum corticosterone in serum of rats after sc administration (0.03 mg/kg dose) (experiment 1). In kind it is functional, organism-based. The gist of the method: as §4
For assay [16], the system named is Rattus norvegicus. Kind of assay: Effect of Metergoline on the elevation of serum corticosterone, after sc administration (0.03 mg/kg) Metergoline pretreament. Type of assay: functional, organism-based. The gist of the method:
as §1

Assay [17] has as its system Rattus norvegicus. The assay can be described thus: Effect on concentration of serotonin in rat brain striatum after 0.3 mg/kg sc administration. Type of assay: functional, organism-based. On the set-up: dose 0.3 mg/kg. The gist of the method: (§5)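 Male Wistar rats (~150 g) were injected sc with drug in dilute HCl and decapitated 1 h later. Hypothalamus and striatum were dissected and frozen on dry ice. […] Results are mean ± SE, five rats/group, P < 0.05.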

Assay [18] deals with Serotonin 2 (5-HT2) receptor (Rattus norvegicus, UniProt P30994+P08909+P14842). The assay can be described thus: Binding affinity at 5-hydroxytryptamine 2 receptor from rat frontal cortex homogenates by [3H]-spiperone displacement. Type of assay: tissue-based.
Assay [19] relates to Rattus norvegicus. Kind of assay: Effect of Metergoline on the elevation of serum corticosterone, after sc administration (0.1 mg/kg) Metergoline pretreament. Type of assay: functional, organism-based. The gist of the method: as §1
The subject of assay [20] is Rattus norvegicus. The assay can be described thus: Effect on serotonin in rat whole brain, after sc administration (0.01 mg/kg dose) (experiment 2). Type of assay: functional, organism-based. The gist of the method: as §2
The test system of assay [21] is Rattus norvegicus. Kind of assay: Effect on 5-hydroxyindoleacetic acid in rat whole brain, after sc administration (0.3 mg/kg dose) (experiment 1). In kind it is functional, organism-based. The gist of the method: as §2
Assay [22] relates to Rattus norvegicus. The assay can be described thus: Effect on serum corticosterone in serum of rats after sc administration (0.3 mg/kg dose) (experiment 1). Type of assay: functional, organism-based. The gist of the method:
as §4

The subject of assay [23] is Rattus norvegicus. The assay can be described thus: Effect on concentration of 5HIAA in rat brain striatum after 0.3 mg/kg sc administration. The arrangement: dose 0.3 mg/kg. Type of assay: functional, organism-based. The gist of the method:
as §5

Assay [24] concerns Rattus norvegicus. Kind of assay: Effect of Metergoline on the elevation of serum corticosterone, after sc administration (0 mg/kg) No pretreatment. In kind it is functional, organism-based. The gist of the method:
as §1

For orientation: IC50 means the concentration needed to halve the response being measured. As for `C[C@@H]1C=C2c3cccc4c3[C@@H](CN4)C[C@H]2N(C)C1`, the Serum corticosterone was determined as 61.2 µg/mL with Rattus norvegicus [1]; 47.3 µg/mL in the assay listed under Rattus norvegicus [7]; 33.8 µg/mL in the assay on Rattus norvegicus [11]; 22.1 µg/mL in the assay with Rattus norvegicus [16]; 46.8 µg/mL with Rattus norvegicus [19]; 4.3 µg/mL in the assay on Rattus norvegicus [24]. Also, the Concentration with Rattus norvegicus [2] was determined as 1.52 nM/g; in the assay with Rattus norvegicus [4], 0.71 nM/g; in the assay with Rattus norvegicus [5], 2.2 nM/g; with Rattus norvegicus [6] it was 4.3 nM/g; with Rattus norvegicus [8], 1.9 nM/g; in the assay on Rattus norvegicus [10], 2.2 nM/g. For the same compound, the Concentration in the assay with Rattus norvegicus [12] is 1.19 nM/g; with Rattus norvegicus [13] it was 70.8 nM/g; with Rattus norvegicus [14], 1.47 nM/g; in the assay with Rattus norvegicus [15], 6.5 nM/g; in the assay with Rattus norvegicus [17], 1.94 mg/kg; with Rattus norvegicus [20] it was 2.67 nM/g. Besides, the Concentration with Rattus norvegicus [21] was 1.45 nM/g; in the assay with Rattus norvegicus [22], 46.6 nM/g; with Rattus norvegicus [23] it was less than 2.38 mg/kg. Besides, the minimal effective dose in the assay on Rattus norvegicus [3] was found to be 0.1 mg/kg. The Homovanillic acid concentration in the assay with Rattus norvegicus [9] came out at 3.27 nM/g. Moreover, in [18], the IC50 came to 1.665 µM.
